Test results taken from ChEMBL document CHEMBL1165950, “Design and synthesis of new potent anticancer pyrazoles with high FLT3 kinase inhibitory selectivity” (Bioorg Med Chem, 2010).

Tests used:
Type in all cases: functional
UACC-62 = assay: Cytotoxicity against human UACC62 cells assessed as cell growth at 100 nM after 48 hrs by sulforhodamine B assay; settings: UACC-62, 48 h, read-out: Activity
MDA-MB-231 [1] = assay: Cytotoxicity against human MDA-MB-231 cells assessed as cell growth at 0.001 uM after 48 hrs by sulforhodamine B assay; settings: MDA-MB-231, 48 h, read-out: Activity
CAKI-1 = assay: Cytotoxicity against human Caki1 cells assessed as cell growth at 100 nM after 48 hrs by sulforhodamine B assay; settings: CAKI-1, 48 h, read-out: Activity
TK-10 = assay: Cytotoxicity against human TK10 cells assessed as cell growth at 100 nM after 48 hrs by sulforhodamine B assay; settings: TK-10, 48 h, read-out: Activity
SNB-19 = assay: Cytotoxicity against human SNB19 cells assessed as cell growth at 10 uM; settings: read-out: Activity
Method in brief: (§1)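 NCI-60 screen: cells grown in RPMI 1640 with 5% FBS and 2 mM L-glutamine, plated at 5000–40,000 cells/well according to doubling time, and preincubated 24 h at 37 °C, 5% CO2. The single 10 µM dose (DMSO stock) was added, then incubated 48 h. Cells were TCA-fixed and stained with 0.4% SRB, read at 515 nm, and growth % calculated against time-zero and control plates.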

MDA-MB-231 [2] = assay: Cytotoxicity against human MDA-MB-231 cells assessed as cell growth at 10 uM; settings: read-out: Activity; method in brief: as §1
T47D = assay: Cytotoxicity against human T47D cells assessed as cell growth at 10 uM; settings: read-out: Activity; method in brief: as §1
CCRF-CEM = assay: Cytotoxicity against human CCRF-CEM cells assessed as cell growth at 0.001 uM after 48 hrs by sulforhodamine B assay; settings: read-out: Activity
Method in brief: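 NCI-60 five-dose screen. Cells were grown in RPMI 1640 with 5% FBS and 2 mM L-glutamine, plated at 5000–40,000 cells/well and preincubated for 24 h. Time-zero plates were TCA-fixed. DMSO-solubilized drug was added at five concentrations (10-fold or ½-log serial dilutions) for 48 h at 37 °C, 5% CO2. Cells were TCA-fixed, stained with 0.4% SRB and read at 515 nm. Percent growth used time-zero, control and test absorbances.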

SNB-75 = assay: Cytotoxicity against human SNB75 cells assessed as cell growth at 1 uM after 48 hrs by sulforhodamine B assay; settings: SNB-75, 48 h, read-out: Activity
Malme-3M = assay: Cytotoxicity against human MALME-3M cells assessed as cell growth at 1 uM after 48 hrs by sulforhodamine B assay; settings: read-out: Activity
HOP-62 = assay: Cytotoxicity against human HOP62 cells assessed as cell growth at 0.001 uM after 48 hrs by sulforhodamine B assay; settings: HOP-62, 48 h, read-out: Activity
HOP-92 = assay: Cytotoxicity against human HOP92 cells assessed as cell growth at 0.001 uM after 48 hrs by sulforhodamine B assay; settings: HOP-92, 48 h, read-out: Activity
EKVX [3] = assay: Cytotoxicity against human EKVX cells assessed as cell growth at 0.01 uM after 48 hrs by sulforhodamine B assay; settings: read-out: Activity
NCI-H460 [4] = assay: Cytotoxicity against human NCI-H460 cells assessed as cell growth at 0.001 uM after 48 hrs by sulforhodamine B assay; settings: NCI-H460, 48 h, read-out: Activity
SF-295 = assay: Cytotoxicity against human SF295 cells assessed as cell growth at 0.001 uM after 48 hrs by sulforhodamine B assay; settings: SF-295, 48 h, read-out: Activity
EKVX [5] = assay: Growth inhibition of human EKVX cells after 48 hrs by sulforhodamine B assay; settings: for CC50: read-out: LC50 (the source's name)
Method in brief: (§2)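 NCI five-dose SRB assay in RPMI 1640 with 5% FBS and 2 mM L-glutamine. Cells were preincubated 24 h, then exposed 48 h at 37 °C to five concentrations (10-fold or half-log serial dilutions from DMSO stocks). TCA fixation, SRB staining, and absorbance at 515 nm followed. IC50 was taken where [(Ti−Tz)/(C−Tz)]×100 = 50, with Tz as time-zero cell density.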

NCI-H460 [6] = assay: Growth inhibition of human NCI-H460 cells after 48 hrs by sulforhodamine B assay; settings: NCI-H460, 48 h; for CC50: read-out: LC50 (the source's name)
Method in brief: (§3)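 NCI 60-cell screen, five-dose mode. Cells grown in RPMI 1640 with 5% FBS and 2 mM L-glutamine and plated at 5000-40,000 cells/well according to doubling time. After 24 h preincubation, a Tz plate was TCA-fixed. Five concentrations (10-fold or 1/2 log dilutions) were applied for 48 h at 37 °C. SRB staining read at 515 nm. IC50 taken from [(Ti-Tz)/(C-Tz)]×100 = 50.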

SF-268 [7] = assay: Growth inhibition of human SF268 cells after 48 hrs by sulforhodamine B assay; settings: SF-268, 48 h; for CC50: read-out: LC50 (the source's name); method in brief: as §3
786-0 = assay: Growth inhibition of human 786-0 cells after 48 hrs by sulforhodamine B assay; settings: 786-0, 48 h; for CC50: read-out: LC50 (the source's name); method in brief: as §2
HL-60(TB) = assay: Cytotoxicity against human HL-60(TB) cells assessed as cell growth at 100 nM after 48 hrs by sulforhodamine B assay; settings: HL-60, 48 h, read-out: Activity
Method in brief: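 NCI 60-cell panel. Cells are grown in RPMI 1640 with 5% FBS and 2 mM L-glutamine, seeded at 5000–40,000 cells/well according to doubling time, and preincubated 24 h. Time-zero plates are TCA-fixed. Compound from DMSO stock is given at five 10-fold or 1/2-log concentrations for 48 h at 37 °C, 5% CO2. Suspension cells are fixed with 80% TCA (final 16%) and SRB-stained, with absorbance at 515 nm. Percent growth is derived from Tz, control and test readings.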

MDA-MB-468 = assay: Growth inhibition of human MDA-MB-468 cells after 48 hrs by sulforhodamine B assay; settings: MDA-MB-468, 48 h; method in brief: as §3
NCI-H226 = assay: Cytotoxicity against human NCI-H226 cells assessed as cell growth at 10 uM; settings: read-out: Activity; method in brief: as §1
NCI-H522 = assay: Cytotoxicity against human NCI-H522 cells assessed as cell growth at 10 uM; settings: read-out: Activity; method in brief: as §1
SF-268 [8] = assay: Cytotoxicity against human SF268 cells assessed as cell growth at 10 uM after 48 hrs by sulforhodamine B assay; settings: SF-268, 48 h, read-out: Activity
M14 = assay: Cytotoxicity against human M14 cells assessed as cell growth at 10 uM after 48 hrs by sulforhodamine B assay; settings: M14, 48 h, read-out: Activity
OVCAR-3 = assay: Cytotoxicity against human OVCAR-3 cells assessed as cell growth at 10 uM after 48 hrs by sulforhodamine B assay; settings: OVCAR-3, 48 h, read-out: Activity
OVCAR-8 = assay: Cytotoxicity against human OVCAR8 cells assessed as cell growth at 10 uM after 48 hrs by sulforhodamine B assay; settings: OVCAR-8, 48 h, read-out: Activity

For `COc1cc(C)cc(-c2nn(CC#N)cc2-c2ccc(-c3cccc(C(C)=O)c3)nc2)c1`, the growth at 0.1 µM (UACC-62) was 71%, the growth at 0.001 µM (MDA-MB-231 [1]) was 102% and the growth at 0.1 µM (CAKI-1) was 69%. The growth at 0.1 µM (TK-10) was 101%, the growth at 10 µM (SNB-19) was 27.8% and the growth at 10 µM (MDA-MB-231 [2]) was 34.8%. For the same molecule, the growth at 10 µM (T47D) was 11.6%, the growth at 0.001 µM (CCRF-CEM) was 96% and the growth at 1 µM (SNB-75) was -20%. The growth at 1 µM (Malme-3M) was 38%, the growth at 0.001 µM (HOP-62) was 84% and the growth at 0.001 µM (HOP-92) was 84%. It also gave a growth at 0.01 µM (EKVX [3]) of 99%, a growth at 0.001 µM (NCI-H460 [4]) of 104% and a growth at 0.001 µM (SF-295) of 99%. For the same molecule, the GI50 (EKVX [5]) was 3.98 µM, the TGI (EKVX [5]) was 50.7 µM and the CC50 (EKVX [5]) was over 100 µM. It also gave a GI50 (NCI-H460 [6]) of 2.04 µM, a TGI (NCI-H460 [6]) of 5.72 µM and a CC50 (NCI-H460 [6]) of 26.6 µM. It also gave a GI50 (SF-268 [7]) of 4.07 µM, a TGI (SF-268 [7]) of 81.4 µM and a CC50 (SF-268 [7]) of over 100 µM. The GI50 (786-0) was 3.52 µM, the TGI (786-0) was 93 µM and the CC50 (786-0) was over 100 µM. The growth at 0.1 µM (HL-60(TB)) was 66%, the GI50 (MDA-MB-468) was 0.275 µM and the LC50 (concentration giving 50% net cell kill) (MDA-MB-468) was 52.3 µM. The TGI (MDA-MB-468) was 1.49 µM, the growth at 10 µM (NCI-H226) was 47.8% and the growth at 10 µM (NCI-H522) was -3.15%. It also gave a growth at 10 µM (SF-268 [8]) of -2%, a growth at 10 µM (M14) of -43% and a growth at 10 µM (OVCAR-3) of -64%. For the same molecule, the growth at 10 µM (OVCAR-8) was -11%.
`COc1cc(C)cc(-c2nn(CC#N)cc2-c2ccnc(-c3ccc(N(C)C)cc3)c2)c1` was tested, and the growth at 0.1 µM (UACC-62) was 18%, the growth at 0.001 µM (MDA-MB-231 [1]) was 97% and the growth at 0.1 µM (CAKI-1) was 14%. For the same molecule, the growth at 0.1 µM (TK-10) was 50%, the growth at 10 µM (SNB-19) was 15.9% and the growth at 10 µM (MDA-MB-231 [2]) was -2.19%. For the same molecule, the growth at 10 µM (T47D) was 39%, the growth at 0.001 µM (CCRF-CEM) was 97% and the growth at 1 µM (SNB-75) was -12%. The growth at 1 µM (Malme-3M) was 61%, the growth at 0.001 µM (HOP-62) was 108% and the growth at 0.001 µM (HOP-92) was 102%. The growth at 0.01 µM (EKVX [3]) was 89%, the growth at 0.001 µM (NCI-H460 [4]) was 103% and the growth at 0.001 µM (SF-295) was 93%. The GI50 (EKVX [5]) was 0.696 µM, the TGI (EKVX [5]) was over 10 µM and the CC50 (EKVX [5]) was over 100 µM. For the same molecule, the CC50 (NCI-H460 [6]) was 94.7 µM, the GI50 (SF-268 [7]) was 0.478 µM and the TGI (SF-268 [7]) was 8.9 µM. It also gave a CC50 (SF-268 [7]) of over 100 µM, a GI50 (786-0) of 0.42 µM and a TGI (786-0) of 5.43 µM. The CC50 (786-0) was over 100 µM, the growth at 0.1 µM (HL-60(TB)) was -3% and the GI50 (MDA-MB-468) was 0.181 µM. For the same molecule, the LC50 (concentration giving 50% net cell kill) (MDA-MB-468) was 7.24 µM, the TGI (MDA-MB-468) was 0.635 µM and the growth at 10 µM (NCI-H226) was 24.9%. The growth at 10 µM (NCI-H522) was -14.9%, the growth at 10 µM (SF-268 [8]) was -32% and the growth at 10 µM (M14) was -16%. It also gave a growth at 10 µM (OVCAR-3) of -42% and a growth at 10 µM (OVCAR-8) of -8%.
